Results gathered from unrelated publications.
Protocols differ between the studies behind these lines.

O=C1Nc2ccccc2C(=O)CCc2ccc(O)cc21  IC50 (L6; cell growth or viability): 200000 nM
CCn1cc(-c2nc(C)no2)c(=O)c2cc(F)c(N3CCCCC3)cc21  EC50 (Plasmodium falciparum; parasite growth; 3D7; 72 h, blood stage): 26 nM
O=C1Nc2ccccc2C(=O)CCc2ccccc21  IC50 (L6; cell growth or viability): 53000 nM
CCn1cc(-c2nc(C)no2)c(=O)c2cc(F)c(N3CCC4(CC3)CC4)cc21  EC50 (Plasmodium falciparum; parasite growth; 3D7; 72 h, blood stage): 967 nM
CS(=O)(=O)c1ccc2c(c1)C(=O)CCc1ccccc1C(=O)N2  IC50 (L6; cell growth or viability): > 300000 nM
CN1CCN(c2nsnc2-c2ccc3c(Nc4ccc(OCc5cccc(F)c5)c(Cl)c4)ccnc3c2)CC1  EC50 (Plasmodium falciparum; parasite growth; D6; drug-resistant strain, blood stage): 100 nM
O=C1C(O)=C([C@H]2CC[C@H](c3ccc(Cl)cc3)CC2)C(=O)c2ccccc21  EC50 (Plasmodium falciparum; parasite growth; 3D7; blood stage): 1.6 nM
CN1CCN(S(=O)(=O)c2ccc(-c3ccc4c(Nc5cccnc5)ccnc4c3)cc2)CC1  EC50 (Plasmodium falciparum; parasite growth; D6; drug-resistant strain, blood stage): 130 nM
C[C@@H]1CC[C@H]2[C@@H](C)C(=O)O[C@@H]3O[C@@]4(C)CC[C@@H]1[C@]32OO4  IC50 (Plasmodium falciparum; parasite growth; W2; drug-resistant strain, blood stage): 9 ng/mL
Fc1cccc(COc2ccc(Nc3ccnc4cc(-c5cn[nH]c5)ccc34)cc2Cl)c1  EC50 (Plasmodium falciparum; parasite growth; D6; drug-resistant strain, blood stage): 21 nM
CC(=O)Nc1cccc(-n2c(=O)n(C3CC3)c(=O)c3c(Nc4ccc(I)cc4F)n(C)c(=O)c(C)c32)c1  viability (SW1417; cell growth or viability, resazurin; 1.56 nM, 72 h): 80.5%
CCn1cc(-c2nc(C)no2)c(=O)c2cc(F)c(N3CCOCC3)cc21  EC50 (Plasmodium falciparum; parasite growth; 3D7; 72 h, blood stage): 297 nM
CN1CCN(S(=O)(=O)c2ccc(-c3ccc4c(Nc5ccc(Cl)cn5)ccnc4c3)cc2)CC1  EC50 (Plasmodium falciparum; parasite growth; D6; drug-resistant strain, blood stage): 250 nM
